Test results: ChEMBL document CHEMBL1125306, “5,10-Methylenetetrahydro-5-deazafolic acid and analogues: synthesis and biological activities” (J Med Chem, 1992)

Tests used:
[1] = biological target: T1, Dihydrofolate reductase (Homo sapiens) (UniProt P00374); test: Percent inhibition against human DHFR; conditions: concentration not given here
T1 sequence (whole entry): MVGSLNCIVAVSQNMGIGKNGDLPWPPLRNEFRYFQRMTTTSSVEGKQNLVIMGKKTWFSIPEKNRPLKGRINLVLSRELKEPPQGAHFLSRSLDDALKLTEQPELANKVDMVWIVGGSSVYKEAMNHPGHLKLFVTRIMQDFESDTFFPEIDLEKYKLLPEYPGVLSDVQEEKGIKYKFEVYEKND

Dihydrofolate reductase [2] = biological target: T2, Dihydrofolate reductase (Homo sapiens, UniProt P00374); test: Compound was evaluated for the inhibition of recombinant human Dihydrofolate reductase (DHFR)
T2 sequence (P00374 whole entry): T1 sequence (whole entry)

Thymidylate synthase [3] = biological target: Thymidylate synthase (Homo sapiens, UniProt P04818); test: Compound was evaluated for the inhibition of recombinant human thymidylate synthase
Chain of Thymidylate synthase (Homo sapiens, UniProt P04818) (P04818 whole entry): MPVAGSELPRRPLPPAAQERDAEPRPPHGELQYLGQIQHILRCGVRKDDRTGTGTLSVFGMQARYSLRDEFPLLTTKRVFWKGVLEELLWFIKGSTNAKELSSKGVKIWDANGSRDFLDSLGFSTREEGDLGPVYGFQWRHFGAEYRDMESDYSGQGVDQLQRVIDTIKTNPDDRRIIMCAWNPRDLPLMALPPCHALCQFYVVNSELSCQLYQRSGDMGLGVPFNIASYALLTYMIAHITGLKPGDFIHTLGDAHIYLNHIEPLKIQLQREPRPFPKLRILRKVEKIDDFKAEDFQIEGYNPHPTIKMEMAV

Dihydrofolate reductase [4] = biological target: Dihydrofolate reductase (Lactobacillus casei, UniProt P00381); test: Compound was evaluated for the inhibition of Lactobacillus casei DHFR; parameters: species or system Lacticaseibacillus casei
Chain of Dihydrofolate reductase (Lactobacillus casei, UniProt P00381) (P00381 whole entry): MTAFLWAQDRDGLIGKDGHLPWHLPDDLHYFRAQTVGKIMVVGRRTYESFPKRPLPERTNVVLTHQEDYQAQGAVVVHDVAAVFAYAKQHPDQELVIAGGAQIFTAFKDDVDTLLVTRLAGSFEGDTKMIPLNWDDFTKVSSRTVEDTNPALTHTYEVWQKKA

Manca [5] = test: Compound was evaluated for the inhibition of Manca human lymphoma cell growth; no inhibition; assay type: functional, cell-based
How it was run: (§1)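 Manca human lymphoma cells grown in RPMI medium with 10% fetal calf serum. Growth was estimated by tetrazolium reduction.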

Thymidylate synthase [6] = biological target: T3, Thymidylate synthase (Lactobacillus casei, UniProt P00469); test: Compound was evaluated for the inhibition of Lactobacillus casei thymidylate synthase; parameters: species or system Lacticaseibacillus casei
T3 sequence (P00469 whole entry): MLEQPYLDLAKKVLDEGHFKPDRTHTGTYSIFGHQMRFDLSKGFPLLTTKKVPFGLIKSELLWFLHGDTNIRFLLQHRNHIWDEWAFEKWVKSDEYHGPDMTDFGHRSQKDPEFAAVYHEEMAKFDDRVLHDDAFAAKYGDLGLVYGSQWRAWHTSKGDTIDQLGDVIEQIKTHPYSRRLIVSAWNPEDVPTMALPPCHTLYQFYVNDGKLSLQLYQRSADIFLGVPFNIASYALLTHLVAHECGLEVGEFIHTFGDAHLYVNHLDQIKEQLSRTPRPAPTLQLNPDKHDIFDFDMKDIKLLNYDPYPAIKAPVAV

Manca [7] = test: Compound was evaluated for the inhibition of Manca human lymphoma cell growth; assay type: functional, cell-based; how it was run: as §1
Dihydrofolate reductase [8] = biological target: T2, Dihydrofolate reductase; test: Compound was evaluated for the inhibition of recombinant human Dihydrofolate reductase (DHFR); no inhibition
[9] = biological target: GAR formyltransferase (Lactobacillus casei); test: Compound was evaluated for the inhibition of Glycinamide ribonucleotide formyl transferase (GAR) with formyl (6R) tetrahydrofolate as substrate

inhibition [1] | IC50 (Dihydrofolate reductase [2]) | IC50 (Thymidylate synthase [3]) | IC50 (Dihydrofolate reductase [4]) | IC50 (Thymidylate synthase [6]) | IC50 (Dihydrofolate reductase [8]) | IC50 [9] | Structure (SMILES) | IC50 (Manca [5]) | IC50 (Manca [7])
34% | > 40 µM | > 40 µM | 5 µM | – | – | – | Nc1nc(O)c2c(n1)NCC1CN(c3ccc(C(=O)NC(CCC(=O)O)C(=O)O)cc3)CC21 (stereo not drawn) | > 20 µM | –
23% | > 80 µM | – | – | > 100 µM | – | – | Nc1nc(O)c2c(ncc3cn(-c4ccc(C(=O)NC(CCC(=O)O)C(=O)O)cc4)cc32)n1 (stereo not drawn) | – | 42 µM
– | – | – | – | 95 µM | > 95 µM | > 95 µM | Cc1c2cnc3nc(N)nc(O)c3c2c(C)n1C | – | > 10 µM
